Test results from the EternaBench riboswitch data.

Test system: MS2 coat protein
Assay: apparent Kd, MS2 coat protein; higher = weaker binding; RNA-MaP array; FMN 200 µM where present
How it was run: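 Stalled E. coli RNA polymerase produced the designs on Illumina sequencing-chip clusters. SNAP-549-labelled MS2 coat protein was added from 0.7 or 1.5 nM, doubling to 3 µM, without and then with constant ligand, in 100 mM Tris-HCl pH 7.5, 80 mM KCl, 4 mM MgCl2, BSA, DTT, yeast tRNA and Tween-20. The apparent Kd is the median of filtered per-cluster fits of green signal normalised to red-channel RNA signal and control-cluster median Fmax.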

[1] = designed as: ON switch for flavin mononucleotide, no ligand
[2] = ligand present: flavin mononucleotide, designed as: ON switch for flavin mononucleotide
[3] = designed as: OFF switch for flavin mononucleotide, no ligand
[4] = ligand present: flavin mononucleotide, designed as: OFF switch for flavin mononucleotide

| Sequence | apparent Kd [1] [nM] | apparent Kd [2] [nM] | apparent Kd [3] [nM] | apparent Kd [4] [nM] |
| --- | --- | --- | --- | --- |
| AAUUGGAUCCAGAAGGCAUGGACGACCCGUCACAUUAACAUGAGGAUCACCCAUGUCAAAAUACAUGAGGAUAUGGAUCCUAAA | 905 | 37.9 | – | – |
| AUAAUUUUAUAUAUCUUUUUAAUCAGAAGGCAUAACAUGAGGAUCACCCAUGUAUAUUAUAGUUAUGAGGAUAUGAUUUGGUUA | – | – | 8.94 | 11.3 |
| UGUCCAUAGCAGAAGGACAUAAAUAACCAUGAAAACAUGAGGAUCACCCAUGUAGGAUAUGCUAUGGACUAAGAGCGAAAGCUC | – | – | 5.38 | 17.8 |
| ACGAAGAAACAGAAGGGUAAAUUAGUUAAUUAUUAUUUGGUUAUGCACUACAGGAUAUGUAUAACAUGAGGAUCACCCAUGUAC | 87.2 | 53.5 | – | – |
| CAGCGAUAGCUAAAGUAUCUAUCAGAGGAUAUUCAUGAAACAUGAGGAUCACCCAUGUGAAACUGGGAGAAGGCUGAUAGAUAG | – | 5.92 | – | – |
| CCACAGGUAGGAUAUGCUGGGUGGGAUAAAUAUUUCCUGAGACAUGAGGAUCACCCAUGUAGAAGGACCAAAAG | – | – | 18.3 | 16.1 |
| ACAUACAUUCGAGGAUAUCGGUGAACAUAUUAACGAGAAGGCGAUAUAAUUUUUAAUCUUAUAAACAUGAGGAUCACCCAUGUA | 21.9 | 20.2 | – | – |
| UUUGAAUUGCAAGGAUAUCUUAUUUAGAUUUUAAGAGAAGGUGCUUUAUAGUUACAUGAGGAUCACCCAUGUAUUUCUUUUUAU | 25.5 | 17.7 | – | – |
| AAUUGACCGCUAGGAUAUGCACAUGAGGAUCACCCAUGUAAGCGUGUAAAGUGGUAUGCCCGUGUGUAGAAGGAGCGAUGCUGA | – | – | 47.6 | 40.6 |
| AAGUAUAGAGGAUAUACAUAGAUACAGAUUCAUGUAGAACUACAUGAGGAUCACCCAUGUAGAAGGCUAUACUA | – | – | 30.2 | 159 |
| UGUCGGAGCAGAGGAUAUUACAUGAGGAUCACCCAUGUAUGAACCAAUAGCUGGAAACAGCAAUGUAAGAAGGAUGCUCCGACA | – | – | 7.14 | 31.4 |
| AUAAAGCGAGGAUAUACAUGAGGAUCACCCAUGUGGCAGCCAGGUAGGAGUGACGUCGGUAGAAGGCGCACCCU | – | – | 31.9 | 35.6 |
| UGUUAUUAGACAGGAUAUUGAAUGUUAAGUAUUAACAUGAGGAUCACCCAUGUAUUUGAUUGGUACAAGAAGGGUCAUGUUUGU | 323 | 659 | – | – |
| AUAUGGAAUACAGGAUAUGUAAGUUUUAAGUGUAUUGGUUAUUACUUUACAACAGAAGGGUAUUACAUGAGGAUCACCCAUGUA | 13.2 | 10.7 | – | – |
| GCGCAGCUGGGUGAGGAUAUCGGUGGUAAAACAUGAGGAUCACCCAUGUCCGGAGCUCGGACUUCCGAGAAGGCACCCGGCUGCA | 39 | 9.8 | – | – |
| AUUUAAUUUAAUAAGAUCACAUGAGGAUCACCCAUGUAUAUAUAGGAUAUCAGCUCGUGUAGAGCUGAGAAGGAUAUAUACAUG | – | – | 55 | 55.2 |
| GGGUACAUCGGAGGAUAUCAUGUAAAUACAUGAGGAUCACCCAUGUCGAUGGAGACAUCGGAGAUUGAGAAGGCCGAUGUAUCG | 157 | 9.09 | – | – |
| CAAAGUUGGUAAGGAUAUCCCACAUUAUUCUGGCCCGUGCAAGCUACAUGAGGAUCACCCAUGUGGGAGAAGGUGCGUUAAAGA | – | – | 22 | 33.7 |
| CCUUUUGUAUAAGGAUAUGUAACAAGGUAUAGAUCGGUAGAAUUUGUGCUUACAGAAGGUAUACAUGAGGAUCACCCAUGUCGA | – | – | 22.1 | 140 |
| GGGUCAACAUGAGGAUCACCCAUGUAGGAUAUCGCUAUUGUAAUCAUGAAACAUGAUUACAAUAGCGAGAAGGACAUAUGCAAA | – | – | 11.3 | 23.4 |
| CGGAGCAUCGAGAAGGGCACAUGGACAACUAAACAUGAGGAUCACCCAUGUGCAGGAUAUCGAAAAUCAUGUGGCCUUGGCCGU | – | – | 15.9 | 155 |
| AAAAAACAUGAGGAUCACCCAUGUCCUCGGACGUGAGGAUAUGUACAGACUUCGGUCUGUACAGAAGGCAUGUCAA | 408 | 604 | – | – |
| GACUCGAAUGUAGGAUAUGCUGAGGAUAACUCAGCAGAAGGACAUGAGGAUCACCCAUGUCAAUGAGUGAAUAAUAAACGAGUC | – | – | 29 | 245 |
| AUUUAUUUUGUGAGGAUAUGCAGGAUCUAGCUCCAGUAGAAGGCACAUGAGGAUCACCCAUGUGGGUCCGAGAC | – | – | 22.9 | 111 |
| UGAGCGCACGAGAAGGGCGGGUUCACGGGCUCCUGACGAGACAUGAGGAUCACCCAUGUAACCACGCAGGAUAUCGACCGGAUC | – | – | 20.9 | 141 |
| UGUGGGAGCAGAGGAUAUUACAUGAGGAUCACCCAUGUAUGAACCAAUAGCUGGAAACAGCAAUGUAAGAAGGCUGCUCCGACA | – | – | 13 | 165 |
| AGCUGGUUAGGAUAUACAUGAGGAUCACCCAUGUUAAAAAAAAAAAAAAGAUUAAAGUGUAGAAGGGAUUAGUA | – | – | 40.4 | 37.1 |
| GCGUCAUGCAGAGGAUAUUGUUGCGGAUCUCUAUAAGAAGGCUGUACAUGAGGAUCACCCAUGUCACCACAUGAGGGUCACGUG | – | – | 22.1 | 41.2 |

| Sequence | apparent Kd [1] [nM] | apparent Kd [2] [nM] | apparent Kd [3] [nM] | apparent Kd [4] [nM] |
| --- | --- | --- | --- | --- |
| AAUAUAAGAGCUGGUAAUCUCAAAACAUGAGGAUCACCCAUGUAGGAUAUCAGCACGAUAAGUGCUGAGAAGGACAUCCAGCUC | – | – | 14.3 | 16.7 |
| AUCUUGUCAGGAUAUGACUACAUAAAAAAAAAAAAAUGUAGUCAGAAGGGACAUGAGGAUCACCCAUGUACUAA | – | – | 34.9 | 54.1 |
| AGUUGGCGAGGAUAUACAUGAGGAUCACCCAUGUGAGAGAAAAAAGUGAGAAAGAAAAGUAGAAGGCGCUGACA | – | – | 45.3 | 217 |
| AACAGCUCGUCAGGAUAUAUUUUCUAAUUAUGUAUUUAUGUACAUGAGGAUCACCCAUGUUGUUAGUAGAAGGGACGAGCUGAA | – | – | 11.7 | 12.1 |
| ACAUGCAUUCGAGGAUAUCGGUGAUUAAUUCUACGAGAAGGCGAUUUAAGAUAUAUUGUUUUAGACAUGAGGAUCACCCAUGUA | 29 | 23.2 | – | – |
| AGAAAUUAGUGAGGAUAUGCAUAAUUUGUAGCUGCAGAAGGCACGGACCACAAGACAUGAGGAUCACCCAUGUGGUAUUUAGAU | – | – | 26.8 | 28 |
| GUGCCGUUGGCUCGACGACCGCUGCAGGAUAUCACAUGAGGAUCACCCAUGUGACUCUGCCCAUGUGAGAAGGGCGGCUGUGUG | – | – | 18.9 | 34.7 |
| AAAAAACAUGAGGAUCACCCAUGUGAGGAUAUCCGAAAAAAAAAAAAAAAAAAAAAAAGGAGAAGGCGCAGCAA | – | – | 242 | 206 |
| UGGCGGAGCAGAGGAUAUUACAUGAGGAUCACCCAUGUAUGAACCAAUAGCUGGAAACAGCAAUGUAAGAAGGCUGCUCCGACA | – | – | 12.1 | 176 |
| GCAAGGCAUGUAGGAUAUCGAGCUCAAAGAGCUCGAGAAGGACAUGAGGAUCACCCAUGUGCUCACAGACAGUGAGCGCCAUGC | – | – | 35.4 | 114 |
| UUGUUGUCAGGAUAUCGUUAAUUUAAUUGUUUGUAUUAGUUCGAGAAGGGACAUGAGGAUCACCCAUGUUUUUU | – | – | 25.6 | 51.5 |
| GGUAUACAUGAGGAUCACCCAUGUCGUAUGACAUGAGGAUAUGUACAGACUUCGGUCUGUACAGAAGGCGUGUGUC | 362 | 158 | – | – |
| GUAAGUCAUGUAGGAUAUCCGAGGCGAAGCGUUGGAGAAGGACAUGAGGAUCACCCAUGUUCUAGCGUCUGAGUACAGAUGCAG | – | – | 29.4 | 104 |
| GCCUCACAUGAGGAUCACCCAUGUCAGGAUAUAGGAGACGGCAGAAAUUCUGCCGUCGCUAGAAGGGACUGGCA | – | – | 44.2 | 86.9 |
| GUCAGCUCGUGAGGAUAUACAUAAUCCUAAGAUCACAUGAGGAUCACCCAUGUAGAAGGCACGAGCUGAUAAGCACGAAAGUGC | – | – | 8.89 | 50.2 |
| ACUUGGUUACAGAAGGGCAUUUAUAAUUAUCAUUACUCAUCCUAUGUUUGCAGGAUAUGUUUAACAUGAGGAUCACCCAUGUAC | 171 | 97.6 | – | – |
| AAAACUCAGAUAGGAUAUAUAGGAUAACUUAAGACCUAACAUGAGGAUCACCCAUGUGAUUAUUCGUAGAAGGAUCAUUGAACC | 240 | 238 | – | – |
| AUGACUUAUGUAGGAUAUGCAUAGAGUUGCUAUGCAGAAGGACAUGAGGAUCACCCAUGUAUGUAUACCUUACAAAACUAGCAU | – | – | 9.07 | 54 |
| ACAUGAGGAUCACCCAUGUGUGCAUAGGAUAUUGAGGAUCAGGGAUGUUUUUUUGGAUAUGCCCACAAGAAGGAUGAAAGUAUU | 13.2 | 12.6 | – | – |
| UUAAAUCAUGUAGGAUAUGCAUGGCGAAGCUACGCAGAAGGACAUGAGGAUCACCCAUGUUAUAGCUUCCCAGUUCGGAGGCAA | – | – | 63.8 | 230 |
| AAUAACAGAGGAUAUACUGUUUUAUGUGUUUAUUGUUUUGAACAUGAGGAUCACCCAUGUAGAAGGCUGAAUAA | – | – | 22.6 | 23.2 |
| AAUAUACAUGAGGAUCACCCAUGUUAGGUGGGACUAGGAUAUCAGAGUACAUUAUGAACAUGAGAAGGAGUCUCAG | 66.2 | 24.2 | – | – |
| AAUGUCUGAGGAUAUCGAAUAGUGUACAUGAGGAUCACCCAUGUUUUUAUUAGUAUAUUACGAGAAGGCAGUGGAA | – | – | 17.8 | 14.8 |
| CCGGAAACGGGUAGCCAGACAUGAGGAUCACCCAUGUGAUCAGAGGAUAUGGAUCCUAAUUGGAUCCAGAAGGCUGUCAGCUAC | 554 | 74.8 | – | – |
| GUAGCAUACCAAGGAUAUUUAGGACUUUGAUAGACAUGAGGAUCACCCAUGUGGCGUUAGUCACGGGAGAAGGUGGUAUGCUAC | 63.5 | 16.9 | – | – |
| UUUUCUACUGAGGAUAUUAUAUUACCCGACUGAUAAGAAGGCAGUACAUGAGGAUCACCCAUGUGGGUAGCCAU | – | – | 21.8 | 31 |
| UUAUGUGUCGUAGGAUAUCAUUAGAUUUGUAAUUUAAUUGUAAUUUACAUAUGAGAAGGACGUAUACAUGAGGAUCACCCAUGU | – | – | 25.5 | 35.9 |
